According to ChEMBL document CHEMBL1157665, “Novel 4-thiazolidinone derivatives as potential antifungal and antibacterial drugs” (2010):
Converted amounts (≈) assume the structure as drawn.

Experiments:
Aspergillus niger [1] = experiment: Antifungal activity against Aspergillus niger ATCC 6275 after 72 hrs by serial sub-cultivation method; type: functional; conditions: ATCC 6275, 72 h
Summary of the method: (§1)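 MFC was found by serial sub-cultivation of 2 µl into plates holding 100 µl broth per well, then incubation 72 h at 28 °C. MFC is the lowest concentration with no visible growth, taken as 99.5% killing of the original inoculum. Spore inocula came from malt agar cultures washed with 0.85% saline and 0.1% Tween 80.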

Aspergillus versicolor [2] = experiment: Antifungal activity against Aspergillus versicolor ATCC 11730 after 72 hrs by serial dilution method; type: functional; conditions: ATCC 11730, 72 h
Summary of the method: (§2)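 Fungi were kept on malt agar at 4 °C and sub-cultured monthly. Spores were washed off the agar with sterile 0.85% saline containing 0.1% Tween 80 (v/v). Modified microdilution in 96-well plates. MIC is the lowest concentration with no visible growth under the binocular microscope. Inoculum checked on malt agar for contamination and validity.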

Aspergillus versicolor [3] = experiment: Antifungal activity against Aspergillus versicolor ATCC 11730 after 72 hrs by serial sub-cultivation method; type: functional; conditions: ATCC 11730, 72 h; summary of the method: as §1
Aspergillus flavus [4] = experiment: Antifungal activity against Aspergillus flavus ATCC 9643 after 72 hrs by serial dilution method; type: functional; conditions: ATCC 9643, 72 h; summary of the method: as §2
Aspergillus flavus [5] = experiment: Antifungal activity against Aspergillus flavus ATCC 9643 after 72 hrs by serial sub-cultivation method; type: functional; conditions: ATCC 9643, 72 h; summary of the method: as §1
Fulvia fulva [6] = experiment: Antifungal activity against Fulvia fulva TK 5318 after 72 hrs by serial dilution method; type: functional; conditions: TK 5318, 72 h; summary of the method: as §2
Fulvia fulva [7] = experiment: Antifungal activity against Fulvia fulva TK 5318 after 72 hrs by serial sub-cultivation method; type: functional; conditions: TK 5318, 72 h; summary of the method: as §1
Bacillus cereus [8] = experiment: Antibacterial activity against Bacillus cereus clinical isolate after 24 hrs; type: functional
Summary of the method: (§3)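 Broth microdilution MIC in 96-well plates. Compounds in LB broth with bacterial inoculum of 1.0 × 10^4 cfu per well, from suspensions adjusted with sterile saline to 1.0 × 10⁵ CFU/ml. Incubated 24 h at […] as printed. MIC taken as the lowest concentration with no visible growth under the binocular microscope. OD at 655 nm also read against blank. Streptomycin and ampicillin as positive controls. Duplicate, repeated three times.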

Bacillus cereus [9] = experiment: Antibacterial activity against Bacillus cereus clinical isolate after 72 hrs by serial sub-cultivation method; type: functional
Summary of the method: (§4)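 MBC was found by serial sub-cultivation of 2 µl from the MIC wells into plates holding 100 µl broth per well, then incubation for 72 h. MBC is the lowest concentration with no visible growth, i.e. 99.5% killing of the original inoculum. Bacterial inoculum was 1.0 × 10^4 cfu per well in LB broth. Duplicate, repeated three times.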

Micrococcus flavus [10] = experiment: Antibacterial activity against Micrococcus flavus ATCC 10240 after 24 hrs; type: functional; conditions: ATCC 10240, 24 h; summary of the method: as §3
Micrococcus flavus [11] = experiment: Antibacterial activity against Micrococcus flavus ATCC 10240 after 72 hrs by serial sub-cultivation method; type: functional; conditions: ATCC 10240, 72 h; summary of the method: as §4
Staphylococcus aureus [12] = experiment: Antibacterial activity against Staphylococcus aureus ATCC 6538 after 24 hrs; type: functional; conditions: ATCC 6538, 24 h; summary of the method: as §3
Staphylococcus aureus [13] = experiment: Antibacterial activity against Staphylococcus aureus ATCC 6538 after 72 hrs by serial sub-cultivation method; type: functional; conditions: ATCC 6538, 72 h; summary of the method: as §4
Escherichia coli [14] = experiment: Antibacterial activity against Escherichia coli ATCC 35210 after 24 hrs; type: functional; conditions: ATCC 35210, 24 h; summary of the method: as §3
Escherichia coli [15] = experiment: Antibacterial activity against Escherichia coli ATCC 35210 after 72 hrs by serial sub-cultivation method; type: functional; conditions: ATCC 35210, 72 h; summary of the method: as §4
Pseudomonas aeruginosa [16] = experiment: Antibacterial activity against Pseudomonas aeruginosa ATCC 27853 after 24 hrs; type: functional; conditions: ATCC 27853, 24 h; summary of the method: as §3
Pseudomonas aeruginosa [17] = experiment: Antibacterial activity against Pseudomonas aeruginosa ATCC 27853 after 72 hrs by serial sub-cultivation method; type: functional; conditions: ATCC 27853, 72 h; summary of the method: as §4
Proteus mirabilis [18] = experiment: Antibacterial activity against Proteus mirabilis after 24 hrs; type: functional; summary of the method: as §3
Proteus mirabilis [19] = experiment: Antibacterial activity against Proteus mirabilis after 72 hrs by serial sub-cultivation method; type: functional; summary of the method: as §4
Salmonella typhimurium [20] = experiment: Antibacterial activity against Salmonella Typhimurium ATCC 13311 after 24 hrs; type: functional, Salmonella enterica subsp. enterica serovar Typhimurium; conditions: Salmonella enterica, ATCC 13311, 24 h; summary of the method: as §3
Salmonella typhimurium [21] = experiment: Antibacterial activity against Salmonella Typhimurium ATCC 13311 after 72 hrs by serial sub-cultivation method; type: functional, Salmonella enterica subsp. enterica serovar Typhimurium; conditions: Salmonella enterica, ATCC 13311, 72 h; summary of the method: as §4
Listeria monocytogenes [22] = experiment: Antibacterial activity against Listeria monocytogenes NCTC 7973 after 24 hrs; type: functional; conditions: NCTC 7973, 24 h; summary of the method: as §3
Listeria monocytogenes [23] = experiment: Antibacterial activity against Listeria monocytogenes NCTC 7973 after 72 hrs by serial sub-cultivation method; type: functional; conditions: NCTC 7973, 72 h; summary of the method: as §4
Talaromyces funiculosus [24] = experiment: Antifungal activity against Penicillium funiculosum ATCC 36839 after 72 hrs by serial dilution method; type: functional; conditions: ATCC 36839, 72 h; summary of the method: as §2
Talaromyces funiculosus [25] = experiment: Antifungal activity against Penicillium funiculosum ATCC 36839 after 72 hrs by serial sub-cultivation method; type: functional; conditions: ATCC 36839, 72 h; summary of the method: as §1
Penicillium ochrochloron [26] = experiment: Antifungal activity against Penicillium ochrochloron ATCC 9112 after 72 hrs by serial dilution method; type: functional; conditions: ATCC 9112, 72 h; summary of the method: as §2
Penicillium ochrochloron [27] = experiment: Antifungal activity against Penicillium ochrochloron ATCC 9112 after 72 hrs by serial sub-cultivation method; type: functional; conditions: ATCC 9112, 72 h; summary of the method: as §1
Trichoderma viride [28] = experiment: Antifungal activity against Trichoderma viride IAM 5061 after 72 hrs by serial dilution method; type: functional; conditions: IAM 5061, 72 h; summary of the method: as §2
Trichoderma viride [29] = experiment: Antifungal activity against Trichoderma viride IAM 5061 after 72 hrs by serial sub-cultivation method; type: functional; conditions: IAM 5061, 72 h; summary of the method: as §1
Aspergillus niger [30] = experiment: Antifungal activity against Aspergillus niger ATCC 6275 after 72 hrs by serial dilution method; type: functional; conditions: ATCC 6275, 72 h; summary of the method: as §2
Aspergillus fumigatus [31] = experiment: Antifungal activity against Aspergillus fumigatus plant isolate after 72 hrs by serial dilution method
Aspergillus fumigatus [32] = experiment: Antifungal activity against Aspergillus fumigatus plant isolate after 72 hrs by serial sub-cultivation method

MIC (Aspergillus versicolor [2]) [µM]	MIC (Aspergillus flavus [4]) [µM]	MIC (Fulvia fulva [6]) [µM]	MIC (Bacillus cereus [8]) [µM]	MIC (Micrococcus flavus [10]) [µM]	MIC (Staphylococcus aureus [12]) [µM]	MIC (Escherichia coli [14]) [µM]	MIC (Pseudomonas aeruginosa [16]) [µM]	MIC (Proteus mirabilis [18]) [µM]	MIC (Salmonella typhimurium [20]) [µM]	SMILES	MFC (Aspergillus niger [1]) [µM]	MFC (Aspergillus versicolor [3]) [µM]	MFC (Aspergillus flavus [5]) [µM]	MFC (Fulvia fulva [7]) [µM]	MBC (Bacillus cereus [9]) [µM]	MBC (Micrococcus flavus [11]) [µM]	MBC (Staphylococcus aureus [13]) [µM]	MBC (Escherichia coli [15]) [µM]	MBC (Pseudomonas aeruginosa [17]) [µM]	MBC (Proteus mirabilis [19]) [µM]	further results
16.4 (≈ 7.48 µg/mL)	11 (≈ 5.02 µg/mL)	11 (≈ 5.02 µg/mL)	16.4 (≈ 7.48 µg/mL)	11 (≈ 5.02 µg/mL)	21.9 (≈ 9.99 µg/mL)	21.9 (≈ 9.99 µg/mL)	21.9 (≈ 9.99 µg/mL)	43.8 (≈ 20 µg/mL)	21.9 (≈ 9.99 µg/mL)	O=C1N/C(=N/c2nc(C34CC5CC(CC(C5)C3)C4)cs2)S/C1=C\c1ccc(Cl)cc1	21.9 (≈ 9.99 µg/mL)	21.9 (≈ 9.99 µg/mL)	21.9 (≈ 9.99 µg/mL)	16.4 (≈ 7.48 µg/mL)	21.9 (≈ 9.99 µg/mL)	21.9 (≈ 9.99 µg/mL)	43.8 (≈ 20 µg/mL)	43.8 (≈ 20 µg/mL)	43.8 (≈ 20 µg/mL)	65.7 (≈ 30 µg/mL)	MBC (Salmonella typhimurium [21]): 43.8 µM (≈ 20 µg/mL); MIC (Listeria monocytogenes [22]): 21.9 µM (≈ 9.99 µg/mL); MBC (Listeria monocytogenes [23]): 43.8 µM (≈ 20 µg/mL); MIC (Talaromyces funiculosus [24]): 11 µM (≈ 5.02 µg/mL); MFC (Talaromyces funiculosus [25]): 21.9 µM (≈ 9.99 µg/mL); MIC (Penicillium ochrochloron [26]): 16.4 µM (≈ 7.48 µg/mL); MFC (Penicillium ochrochloron [27]): 21.9 µM (≈ 9.99 µg/mL); MIC (Trichoderma viride [28]): 11 µM (≈ 5.02 µg/mL); MFC (Trichoderma viride [29]): 16.4 µM (≈ 7.48 µg/mL); MIC (Aspergillus niger [30]): 11 µM (≈ 5.02 µg/mL); MIC (Aspergillus fumigatus [31]): 11 µM (≈ 5.02 µg/mL); MFC (Aspergillus fumigatus [32]): 21.9 µM (≈ 9.99 µg/mL)
23.8 (≈ 7.94 µg/mL)	17.9 (≈ 5.97 µg/mL)	6 (≈ 2 µg/mL)	17.9 (≈ 5.97 µg/mL)	23.8 (≈ 7.94 µg/mL)	23.8 (≈ 7.94 µg/mL)	23.8 (≈ 7.94 µg/mL)	17.9 (≈ 5.97 µg/mL)	47.6 (≈ 15.9 µg/mL)	23.8 (≈ 7.94 µg/mL)	O=C1CS/C(=N/c2nc(C34CC5CC(CC(C5)C3)C4)cs2)N1	23.8 (≈ 7.94 µg/mL)	33.5 (≈ 11.2 µg/mL)	23.8 (≈ 7.94 µg/mL)	11.9 (≈ 3.97 µg/mL)	23.8 (≈ 7.94 µg/mL)	47.6 (≈ 15.9 µg/mL)	47.6 (≈ 15.9 µg/mL)	47.6 (≈ 15.9 µg/mL)	47.6 (≈ 15.9 µg/mL)	71.7 (≈ 23.9 µg/mL)	MBC (Salmonella typhimurium [21]): 47.6 µM (≈ 15.9 µg/mL); MIC (Listeria monocytogenes [22]): 23.8 µM (≈ 7.94 µg/mL); MBC (Listeria monocytogenes [23]): 47.6 µM (≈ 15.9 µg/mL); MIC (Talaromyces funiculosus [24]): 17.9 µM (≈ 5.97 µg/mL); MFC (Talaromyces funiculosus [25]): 23.8 µM (≈ 7.94 µg/mL); MIC (Penicillium ochrochloron [26]): 6 µM (≈ 2 µg/mL); MFC (Penicillium ochrochloron [27]): 23.8 µM (≈ 7.94 µg/mL); MIC (Trichoderma viride [28]): 11.9 µM (≈ 3.97 µg/mL); MFC (Trichoderma viride [29]): 23.8 µM (≈ 7.94 µg/mL); MIC (Aspergillus niger [30]): 11.9 µM (≈ 3.97 µg/mL); MIC (Aspergillus fumigatus [31]): 11.9 µM (≈ 3.97 µg/mL); MFC (Aspergillus fumigatus [32]): 23.8 µM (≈ 7.94 µg/mL)
16.4 (≈ 7.48 µg/mL)	11 (≈ 5.02 µg/mL)	11 (≈ 5.02 µg/mL)	21.9 (≈ 9.99 µg/mL)	16.4 (≈ 7.48 µg/mL)	21.9 (≈ 9.99 µg/mL)	21.9 (≈ 9.99 µg/mL)	21.9 (≈ 9.99 µg/mL)	43.8 (≈ 20 µg/mL)	21.9 (≈ 9.99 µg/mL)	O=C1N/C(=N/c2nc(C34CC5CC(CC(C5)C3)C4)cs2)S/C1=C\c1ccccc1Cl	21.9 (≈ 9.99 µg/mL)	21.9 (≈ 9.99 µg/mL)	21.9 (≈ 9.99 µg/mL)	16.4 (≈ 7.48 µg/mL)	43.8 (≈ 20 µg/mL)	23.8 (≈ 10.9 µg/mL)	43.8 (≈ 20 µg/mL)	43.8 (≈ 20 µg/mL)	43.8 (≈ 20 µg/mL)	63.7 (≈ 29 µg/mL)	MBC (Salmonella typhimurium [21]): 43.8 µM (≈ 20 µg/mL); MIC (Listeria monocytogenes [22]): 21.9 µM (≈ 9.99 µg/mL); MBC (Listeria monocytogenes [23]): 43.8 µM (≈ 20 µg/mL); MIC (Talaromyces funiculosus [24]): 21.9 µM (≈ 9.99 µg/mL); MFC (Talaromyces funiculosus [25]): 32.3 µM (≈ 14.7 µg/mL); MIC (Penicillium ochrochloron [26]): 11 µM (≈ 5.02 µg/mL); MFC (Penicillium ochrochloron [27]): 21.9 µM (≈ 9.99 µg/mL); MIC (Trichoderma viride [28]): 11 µM (≈ 5.02 µg/mL); MFC (Trichoderma viride [29]): 21.9 µM (≈ 9.99 µg/mL); MIC (Aspergillus niger [30]): 11 µM (≈ 5.02 µg/mL); MIC (Aspergillus fumigatus [31]): 16.4 µM (≈ 7.48 µg/mL); MFC (Aspergillus fumigatus [32]): 21.9 µM (≈ 9.99 µg/mL)
